Numbering of substitutions follows the chain as printed. Like-named read-outs stand apart in the source and are kept apart here.
Assays:
[1] = molecular target: T1, αS589N ENaC mutant (Rattus norvegicus, UniProt P37089+P37090+P37091, S589N); format: cell-based
T1 sequence (P37089 1-698 S589N): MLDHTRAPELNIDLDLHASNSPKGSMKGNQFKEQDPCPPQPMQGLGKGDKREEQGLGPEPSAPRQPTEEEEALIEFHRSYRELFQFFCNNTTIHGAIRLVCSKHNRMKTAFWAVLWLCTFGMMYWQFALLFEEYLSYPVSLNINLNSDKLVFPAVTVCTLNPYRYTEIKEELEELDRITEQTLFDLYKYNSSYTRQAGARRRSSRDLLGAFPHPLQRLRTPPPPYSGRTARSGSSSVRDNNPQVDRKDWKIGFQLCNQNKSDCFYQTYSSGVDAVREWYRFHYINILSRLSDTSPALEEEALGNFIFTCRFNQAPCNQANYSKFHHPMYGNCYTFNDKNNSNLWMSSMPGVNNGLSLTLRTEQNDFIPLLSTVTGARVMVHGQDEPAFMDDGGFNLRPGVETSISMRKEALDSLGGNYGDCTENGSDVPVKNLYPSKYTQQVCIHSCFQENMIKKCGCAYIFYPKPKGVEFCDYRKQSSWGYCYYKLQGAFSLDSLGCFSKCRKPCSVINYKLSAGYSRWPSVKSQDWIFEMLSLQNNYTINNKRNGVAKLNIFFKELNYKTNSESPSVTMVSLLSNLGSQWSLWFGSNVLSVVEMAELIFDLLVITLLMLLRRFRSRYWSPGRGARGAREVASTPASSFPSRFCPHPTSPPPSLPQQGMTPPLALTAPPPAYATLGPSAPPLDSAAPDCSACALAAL
T1 sequence (P37090 1-638): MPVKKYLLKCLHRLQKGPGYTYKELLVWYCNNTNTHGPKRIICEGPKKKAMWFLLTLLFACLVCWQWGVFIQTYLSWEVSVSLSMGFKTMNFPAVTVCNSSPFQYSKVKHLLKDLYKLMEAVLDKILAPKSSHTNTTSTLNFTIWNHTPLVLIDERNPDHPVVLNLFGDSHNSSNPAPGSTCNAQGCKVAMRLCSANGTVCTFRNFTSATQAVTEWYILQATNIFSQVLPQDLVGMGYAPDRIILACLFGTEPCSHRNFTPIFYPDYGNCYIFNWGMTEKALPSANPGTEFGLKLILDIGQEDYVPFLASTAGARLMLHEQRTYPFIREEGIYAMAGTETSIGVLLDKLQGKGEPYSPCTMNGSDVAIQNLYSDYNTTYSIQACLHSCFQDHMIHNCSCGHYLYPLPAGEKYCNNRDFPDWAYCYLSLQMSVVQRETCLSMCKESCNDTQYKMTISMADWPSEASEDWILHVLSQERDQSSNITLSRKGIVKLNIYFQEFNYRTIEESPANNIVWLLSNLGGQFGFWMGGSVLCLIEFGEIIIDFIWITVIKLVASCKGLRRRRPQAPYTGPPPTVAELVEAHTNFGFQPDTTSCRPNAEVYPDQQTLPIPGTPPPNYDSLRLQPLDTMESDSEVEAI
T1 sequence (P37091 1-650): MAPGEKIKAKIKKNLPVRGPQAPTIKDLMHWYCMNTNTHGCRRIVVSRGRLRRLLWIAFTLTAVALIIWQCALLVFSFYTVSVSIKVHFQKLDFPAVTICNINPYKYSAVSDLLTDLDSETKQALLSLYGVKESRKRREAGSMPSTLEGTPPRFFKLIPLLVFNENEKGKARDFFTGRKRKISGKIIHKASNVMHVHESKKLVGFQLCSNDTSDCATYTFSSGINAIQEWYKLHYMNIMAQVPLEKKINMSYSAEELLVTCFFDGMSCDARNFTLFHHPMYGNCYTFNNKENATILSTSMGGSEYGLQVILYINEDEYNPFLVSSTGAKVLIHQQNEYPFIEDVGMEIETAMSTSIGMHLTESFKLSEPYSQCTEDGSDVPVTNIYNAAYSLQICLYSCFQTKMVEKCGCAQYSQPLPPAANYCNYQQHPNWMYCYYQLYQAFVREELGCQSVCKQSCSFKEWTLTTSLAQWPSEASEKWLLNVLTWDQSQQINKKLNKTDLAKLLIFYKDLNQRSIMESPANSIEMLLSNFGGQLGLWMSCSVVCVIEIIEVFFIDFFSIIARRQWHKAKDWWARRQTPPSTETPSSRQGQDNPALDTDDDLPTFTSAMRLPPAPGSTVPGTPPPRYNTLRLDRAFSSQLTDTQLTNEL
Method in brief: (§1)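 Stage V–VI Xenopus oocytes were pressure-injected with 100 nl of equal amounts of rat α, β and γ ENaC cRNAs (mutations in α only), 100 ng/μl total. Two-electrode voltage clamp was done 16–48 h post-injection. For other permeant cations, Na+ was replaced at the same concentration.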

[2] = molecular target: T2, ENaC wt (Rattus norvegicus, UniProt P37089+P37090+P37091); format: cell-based
T2 sequence (P37089 1-698): T1 sequence (P37089 1-698 S589N) with N589S
T2 sequence (P37090 1-638): T1 sequence (P37090 1-638)
T2 sequence (P37091 1-650): T1 sequence (P37091 1-650)
Method in brief: as §1

[3] = system: wt and mutant (αS589) ENaC channels; test: Block of ionic currents by 100 μM amiloride; format: cell-based, rat
Method in brief: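 Oocytes were co-injected with rat αβγ ENaC cRNAs (100 nl, 100 ng/μl total, equal amounts of each subunit) and recorded by two-electrode voltage clamp 16–48 h later. Amiloride-sensitive current was taken as the difference between currents with and without 100 μM amiloride in the bath.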

[4] = system: ENaC mutants of α (S583), β (G525) or γ subunit (G537); conditions: mutations of α S583, β G525 or γ G537; ref Schild et al. 1997; cited from earlier work
[5] = molecular target: T3, αS589H ENaC mutant (Rattus norvegicus, UniProt P37089+P37090+P37091, S589H); format: cell-based
T3 sequence (P37089 1-698 S589H): T1 sequence (P37089 1-698 S589N) with N589H
T3 sequence (P37090 1-638): T1 sequence (P37090 1-638)
T3 sequence (P37091 1-650): T1 sequence (P37091 1-650)
Method in brief: as §1

[6] = molecular target: T4, αE598A ENaC mutant (Rattus norvegicus, UniProt P37089+P37090+P37091, E598A); test: Amiloride block of αE598A mutant; format: cell-based
T4 sequence (P37089 1-698 E598A): T1 sequence (P37089 1-698 S589N) with N589S, E598A
T4 sequence (P37090 1-638): T1 sequence (P37090 1-638)
T4 sequence (P37091 1-650): T1 sequence (P37091 1-650)

[7] = molecular target: T5, αS589D ENaC mutant (Rattus norvegicus, UniProt P37089+P37090+P37091, S589D); format: cell-based
T5 sequence (P37089 1-698 S589D): T1 sequence (P37089 1-698 S589N) with N589D
T5 sequence (P37090 1-638): T1 sequence (P37090 1-638)
T5 sequence (P37091 1-650): T1 sequence (P37091 1-650)
Method in brief: as §1

[8] = molecular target: T2, ENaC wt; test: Effect of extracellular MTSEA on INa; format: cell-based; conditions: 2-min extracellular application of 2.5 mM MTSEA
Method in brief: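 Two-electrode voltage clamp was run on Xenopus oocytes 16–48 h after injecting rat αβγ ENaC cRNAs (100 nl, 100 ng/μl total). INa was the current sensitive to 100 μM amiloride. Aqueous MTSEA stock was made fresh, kept on ice and diluted into bath immediately before use.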

N=C(N)NC(=O)c1nc(Cl)c(N)nc1N [amiloride]
IC50 ([1]; IC50 for amiloride block of the NH4+ current, NH4+ current, n = 6–7): 190 ± 60 nM
IC50 ([1]; IC50 for amiloride block, Na+ as the main extracellular cation, n = 6–16): 440 ± 50 nM
IC50 [2]: 180 ± 80 nM
block of ionic currents [3]: completely blocked
decrease of channel affinity for amiloride [4]: two to three orders of magnitude
IC50 [5]: 2800 ± 650 nM
increase of the IC50 for amiloride block (factor vs wt) ([5]; αS589H relative to ENaC wt): 16
amiloride block compared with wt [6]: not different from wt
IC50 [7]: 100 ± 20 nM

CS(=O)(=O)SCCN [MTSEA, aminoethyl methanethiosulfate]
ratio of INa after MTSEA application relative to the initial INa [8]: 0.77 ± 0.33
